Measurements: ChEMBL document CHEMBL4138161, “Discovery of simplified sampangine derivatives as novel fungal biofilm inhibitors” (Eur J Med Chem, 2018)
Values after ≈ are worked out from the molar mass of the structure shown. Active and inactive are the calls of the source. No cut-off for these calls is given here.

Assays:
Candida albicans [1] = assay: Antibiofilm activity against Candida albicans SC5314 cultured in SLAD media assessed inhibition of yeast-to-hypha morphological transition after 3 hrs; assay type: functional, organism-based
Method in brief: (§1)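 Hyphal induction in Lee's (pH 6.8), Spider, SLAD or RPMI 1640 medium with compound; morphology assessed by microscopy.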

Candida albicans [2] = assay: Antifungal activity against fluconazole-resistant Candida albicans isolate Chang7 clinical isolate after 24 hrs by spectrophotometric analysis; assay type: functional; conditions: isolate Chang7, 24 h
Method in brief: (§2)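 Broth microdilution (MIC80) against fluconazole-resistant clinical C. albicans isolates from a Shanghai hospital. Strains were grown in YPD at 30 ℃. Compounds came from 6.4 mg/mL DMSO stocks and were tested over a concentration series on 5×10^3 CFU/mL inoculum in RPMI 1640 at 35 ℃ for 24 h. OD600 was read; MIC80 is the lowest concentration giving 80% growth inhibition. Done in triplicate.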

Staphylococcus aureus = assay: Antibacterial activity against Staphylococcus aureus NRS271 after 24 hrs; assay type: functional; conditions: NRS271, 24 h
Candida parapsilosis = assay: Antifungal activity against Candida parapsilosis 22019 after 24 hrs by spectrophotometric analysis; assay type: functional; conditions: Lodderomyces parapsilosis, 22019, 24 h
Method in brief: (§3)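 Broth microdilution in RPMI 1640, inoculum 5×10^3 CFU/mL, compounds from 6.4 mg/mL DMSO stocks, 35 ℃ for 24 h. Growth read as OD600; MIC80 taken as lowest concentration giving 80% growth inhibition. Triplicate.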

Candida albicans [3] = assay: Antibiofilm activity against Candida albicans SC5314 cultured in Spider media assessed inhibition of yeast-to-hypha morphological transition after 3 hrs; assay type: functional, organism-based; method in brief: as §1
Aspergillus fumigatus = assay: Antifungal activity against Aspergillus fumigatus 07544 after 24 hrs by spectrophotometric analysis; assay type: functional; conditions: Aspergillus fumigatus, 07544, 24 h; method in brief: as §3
Candida albicans [4] = assay: Antibiofilm activity against Candida albicans SC5314 assessed inhibition of yeast-to-hypha morphological transition at 0.25 ug/ml after 3 hrs; assay type: functional, organism-based
Method in brief: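 Cells were induced to form hyphae in YPD with 10% (vol/vol) fetal bovine serum at 37°C for 3 h with compound. Cell morphology was then photographed. Strains were routinely grown beforehand in YPD at 30°C with shaking.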

Candida albicans [5] = assay: Antibiofilm activity against Candida albicans SC5314 assessed down regulation of EAP1 gene at 0.4 ug/ml after 1 hr by qRT-PCR analysis; assay type: functional, organism-based
Method in brief: (§4)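 Biofilm grown in dishes with 0.4 µg/mL compound or DMSO control for 1 h; total RNA isolated and transcripts quantified by real-time RT-PCR. Normalized to 18S rRNA, expressed as fold change vs untreated SC5314. Mean ± SD of three independent experiments.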

Candida albicans [6] = assay: Antibiofilm activity against Candida albicans SC5314 assessed down regulation of EFG1 gene at 0.4 ug/ml after 1 hr by qRT-PCR analysis; assay type: functional, organism-based; method in brief: as §4
Trichophyton rubrum = assay: Antifungal activity against Trichophyton rubrum Cmccftla after 24 hrs by spectrophotometric analysis; assay type: functional; method in brief: as §3
Candida albicans [7] = assay: Antibiofilm activity against Candida albicans SC5314 assessed inhibition of yeast-to-hypha morphological transition at 0.5 ug/ml after 3 hrs; assay type: functional, organism-based
Method in brief: (§5)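 Yeast-to-hypha transition in YPD with 10% (v/v) FBS across compound concentrations; cell morphology photographed after 3 h at 37°C.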

Candida albicans [8] = assay: Antibiofilm activity against Candida albicans SC5314 assessed down regulation of RAS1 gene at 0.4 ug/ml after 1 hr by qRT-PCR analysis; assay type: functional, organism-based; method in brief: as §4
Nannizzia gypsea = assay: Antifungal activity against Microsporum gypseum Cmccfmza after 24 hrs by spectrophotometric analysis; assay type: functional; method in brief: as §3
Candida albicans [9] = assay: Antibiofilm activity against Candida albicans SC5314 assessed down regulation of HGC1 gene at 0.4 ug/ml after 1 hr by qRT-PCR analysis; assay type: functional, organism-based; method in brief: as §4
Candida albicans [10] = assay: Antibiofilm activity against Candida albicans SC5314 assessed down regulation of CEK1 gene at 0.4 ug/ml after 1 hr by qRT-PCR analysis; assay type: functional, organism-based; method in brief: as §4
Candida albicans [11] = assay: Antibiofilm activity against Candida albicans SC5314 cultured in Lee media assessed inhibition of yeast-to-hypha morphological transition after 3 hrs; assay type: functional, organism-based; method in brief: as §1
Candida albicans [12] = assay: Antifungal activity against fluconazole-resistant Candida albicans clinical isolate 103 after 24 hrs by spectrophotometric analysis; assay type: functional; conditions: isolate 103, 24 h; method in brief: as §2
Candida albicans [13] = assay: Antifungal activity against Candida albicans SC5314 after 24 hrs by spectrophotometric analysis; assay type: functional; conditions: SC5314, 24 h; method in brief: as §3
Candida albicans [14] = assay: Antibiofilm activity against Candida albicans SC5314 cultured in YPD media containing 10% FBS assessed inhibition of yeast-to-hypha morphological transition after 3 hrs; assay type: functional, organism-based; method in brief: as §5
Candida albicans [15] = assay: Antibiofilm activity against Candida albicans SC5314 assessed down regulation of ALS3 gene at 0.4 ug/ml after 1 hr by qRT-PCR analysis; assay type: functional, organism-based; method in brief: as §4
Candida albicans [16] = assay: Antifungal activity against fluconazole-resistant Candida albicans clinical isolate 032 after 24 hrs by spectrophotometric analysis; assay type: functional; conditions: isolate 032, 24 h; method in brief: as §2
Cryptococcus neoformans = assay: Antifungal activity against Cryptococcus neoformans 32609 after 24 hrs by spectrophotometric analysis; assay type: functional; conditions: Cryptococcus neoformans, 32609, 24 h; method in brief: as §3
Candida albicans [17] = assay: Antibiofilm activity against Candida albicans SC5314 assessed down regulation of CYR1 gene at 0.4 ug/ml after 1 hr by qRT-PCR analysis; assay type: functional, organism-based; method in brief: as §4
Candida albicans [18] = assay: Antifungal activity against Candida albicans infected in Sprague-Dawley rat vaginal infection model assessed as reduction in vaginal fungal burden at 1 mg/kg, administered intravaginally on day 1 to day 3 post fungal inoculation measured on day 4; assay type: functional, organism-based
Method in brief: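 Ovariectomized rats inoculated intravaginally with 0.1 mL of 1×10^7 CFU/mL C. albicans on days 10, 11 and 12 after surgery. Compound in saline with 1% DMSO (2, 4, 8 mg/mL) given intravaginally on days 1–3 post-inoculation. On day 4, 100 µL vaginal fluid plated on chloramphenicol SDA agar for CFU counts.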

Candida albicans [19] = assay: Antibiofilm activity against Candida albicans SC5314 assessed down regulation of HWP1 gene at 0.4 ug/ml after 1 hr by qRT-PCR analysis; assay type: functional, organism-based; method in brief: as §4
Candida albicans [20] = assay: Antifungal activity against Candida albicans SC5314 after 48 hrs by spectrophotometric analysis; assay type: functional; conditions: SC5314, 48 h
Candida albicans [21] = assay: Antibiofilm activity against Candida albicans SC5314 assessed as disruption of biofilm formation at 0.8 ug/ml after 24 hrs by scanning electron microscopic analysis; assay type: functional, organism-based
Method in brief: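 Biofilm SEM: cells adhered to poly-L-lysine-coated glass disks, 90 min static at 37°C; non-adherent cells removed, then grown in fresh RPMI 1640 with compound at 37°C for 24 h. Fixed in 2% glutaraldehyde in 0.15 M sodium cacodylate (pH 7.2) for 2 h, graded ethanol dehydration, dried 1 h, gold-coated and imaged by SEM.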

CAPAN-1 = assay: Cytotoxicity against human Capan1 cells assessed as cell growth inhibition after 48 hrs by CCK8 assay; assay type: cell-based; conditions: CAPAN-1, 48 h
Candida albicans [22] = assay: Antibiofilm activity against Candida albicans SC5314 assessed down regulation of UME6 gene at 0.4 ug/ml after 1 hr by qRT-PCR analysis; assay type: functional, organism-based; method in brief: as §4
Nakaseomyces glabratus = assay: Antifungal activity against Candida glabrata 537 after 24 hrs by spectrophotometric analysis; assay type: functional; conditions: Nakaseomyces glabratus, 537, 24 h; method in brief: as §3
Candida albicans [23] = assay: Antifungal activity against fluconazole-resistant Candida albicans clinical isolate 1010 after 24 hrs by spectrophotometric analysis; assay type: functional; conditions: isolate 1010, 24 h; method in brief: as §2

Row | Structure (SMILES) | Activity (Candida albicans [1]) | MIC80 (Candida albicans [2]) | MIC80 (Staphylococcus aureus) | MIC80 (Candida parapsilosis) | Activity (Candida albicans [3]) | MIC80 (Aspergillus fumigatus) | Activity (Candida albicans [4]) | Activity (Candida albicans [5]) | Activity (Candida albicans [6]) | MIC80 (Trichophyton rubrum) | Activity (Candida albicans [7]) | Activity (Candida albicans [8]) | MIC80 (Nannizzia gypsea) | Activity (Candida albicans [9]) | Activity (Candida albicans [10]) | Activity (Candida albicans [11]) | MIC80 (Candida albicans [12]) | MIC80 (Candida albicans [13]) | Activity (Candida albicans [14]) | Activity (Candida albicans [15]) | other results
1 | CCc1ccnc2c1C(=O)c1sc([N+](=O)[O-])cc1C2=O | Dose-dependent effect | 0.25 µg/mL (≈ 0.867 µM) | > 128 µg/mL | 1 µg/mL (≈ 3.47 µM) | Dose-dependent effect | 4 µg/mL (≈ 13.9 µM) | Active | Active | Active | 0.5 µg/mL (≈ 1.73 µM) | Active | Active | 2 µg/mL (≈ 6.94 µM) | Active | Active | Dose-dependent effect | 0.25 µg/mL (≈ 0.867 µM) | 0.5 µg/mL (≈ 1.73 µM) | Dose-dependent effect | Active | MIC80 (Candida albicans [16]): 0.5 µg/mL (≈ 1.73 µM); MIC80 (Cryptococcus neoformans): 1 µg/mL (≈ 3.47 µM); Activity (Candida albicans [17]): Active; Activity (Candida albicans [18]): Active; Activity (Candida albicans [19]): Active; MIC80 (Candida albicans [20]): 0.25 µg/mL (≈ 0.867 µM); Activity (Candida albicans [21]): Active; IC50 (CAPAN-1): > 100 µM; Activity (Candida albicans [22]): Active; MIC80 (Nakaseomyces glabratus): 2 µg/mL (≈ 6.94 µM); MIC80 (Candida albicans [23]): 0.25 µg/mL (≈ 0.867 µM)
2 | CCCc1ccnc2c1C(=O)c1sc([N+](=O)[O-])cc1C2=O | Dose-dependent effect | 1 µg/mL (≈ 3.31 µM) | > 128 µg/mL | 0.5 µg/mL (≈ 1.65 µM) | Dose-dependent effect | 4 µg/mL (≈ 13.2 µM) | Active | Active | Active | 2 µg/mL (≈ 6.62 µM) | Active | Active | 2 µg/mL (≈ 6.62 µM) | Active | Active | Dose-dependent effect | 0.5 µg/mL (≈ 1.65 µM) | 0.5 µg/mL (≈ 1.65 µM) | Dose-dependent effect | Active | MIC80 (Candida albicans [16]): 1 µg/mL (≈ 3.31 µM); MIC80 (Cryptococcus neoformans): 1 µg/mL (≈ 3.31 µM); Activity (Candida albicans [17]): Active; Activity (Candida albicans [18]): Active; Activity (Candida albicans [19]): Active; MIC80 (Candida albicans [20]): 0.5 µg/mL (≈ 1.65 µM); Activity (Candida albicans [21]): Active; IC50 (CAPAN-1): > 100 µM; Activity (Candida albicans [22]): Active; MIC80 (Nakaseomyces glabratus): 2 µg/mL (≈ 6.62 µM); MIC80 (Candida albicans [23]): 0.5 µg/mL (≈ 1.65 µM)
